ChEMBL document CHEMBL1130878 (Bioorg Med Chem Lett, 1998)

How the values were obtained:
[1] = target: T1, Endothelin receptor type B (Sus scrofa, UniProt P35463); assay: In vitro ability to inhibit specific [125I]ET1 binding to porcine kidney (inner medulla) membranes Endothelin B receptor
T1 sequence (P35463 whole entry): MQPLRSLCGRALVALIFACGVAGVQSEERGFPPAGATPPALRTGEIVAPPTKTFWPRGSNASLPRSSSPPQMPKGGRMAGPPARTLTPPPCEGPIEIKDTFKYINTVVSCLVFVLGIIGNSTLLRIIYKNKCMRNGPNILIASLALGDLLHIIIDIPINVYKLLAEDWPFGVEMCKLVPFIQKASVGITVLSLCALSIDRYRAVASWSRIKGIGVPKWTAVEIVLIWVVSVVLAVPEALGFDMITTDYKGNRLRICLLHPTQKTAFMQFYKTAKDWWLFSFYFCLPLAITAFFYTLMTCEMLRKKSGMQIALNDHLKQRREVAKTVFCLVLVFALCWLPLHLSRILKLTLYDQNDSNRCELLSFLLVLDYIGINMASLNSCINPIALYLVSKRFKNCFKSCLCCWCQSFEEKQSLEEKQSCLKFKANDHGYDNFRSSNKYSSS

Endothelin-1 receptor = target: T2, Endothelin-1 receptor (Rattus norvegicus, UniProt P26684); assay: In vitro ability to inhibit specific [125I]ET1 binding to rat aorta membranes Endothelin A receptor; assay type: tissue-based
T2 sequence (P26684 whole entry): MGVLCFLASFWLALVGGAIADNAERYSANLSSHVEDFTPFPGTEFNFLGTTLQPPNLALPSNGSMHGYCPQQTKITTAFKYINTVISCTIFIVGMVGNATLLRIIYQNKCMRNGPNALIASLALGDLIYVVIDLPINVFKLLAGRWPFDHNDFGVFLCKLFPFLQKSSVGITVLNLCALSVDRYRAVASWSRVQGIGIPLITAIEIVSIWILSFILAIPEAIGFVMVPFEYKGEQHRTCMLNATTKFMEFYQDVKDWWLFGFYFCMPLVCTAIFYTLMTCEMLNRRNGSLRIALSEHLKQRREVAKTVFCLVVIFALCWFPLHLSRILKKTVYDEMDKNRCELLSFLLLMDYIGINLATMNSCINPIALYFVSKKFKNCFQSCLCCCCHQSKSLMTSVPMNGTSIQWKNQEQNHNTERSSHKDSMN

Rattus norvegicus = species: Rattus norvegicus; assay: Compound was evaluated for the functional assay performed by obtaining ET-1 concentration-response curves [pA2(ETA)] in isolated rat aortic rings; conditions: Aorta, read-out: pA2 (converted)
How it was run: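 Functional ETA assay: ET-1 concentration-response curves in isolated rat aortic rings with the endothelium removed. Antagonism is expressed as pA2.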

Oryctolagus cuniculus = species: Oryctolagus cuniculus; assay: Compound was evaluated for the functional assay performed by obtaining sarafotoxin 6c concentration-response curves [pA2(ETB)] in isolated rabbit jugularis vein

IC50 [1]	IC50 (Endothelin-1 receptor)	Structure (SMILES)	Kb (Rattus norvegicus)	Kb (Oryctolagus cuniculus)
550 nM	64 nM	COc1cc(C/C(C(=O)c2ccc(OC(C)C)cc2)=C(/C(=O)O)c2ccc3nsnc3c2)cc(OC)c1OC		
4800 nM	16 nM	COc1ccccc1C(=O)/C(Cc1cc(OC)c(OC)c(OC)c1)=C(\C(=O)O)c1ccc2nsnc2c1		
	12 nM	COc1cc(F)ccc1C(=O)/C(Cc1cc(OC)c(OC)c(OC)c1)=C(\C(=O)O)c1ccc2nsnc2c1		
1200 nM	26 nM	COc1ccc(C(=O)/C(Cc2ccccc2)=C(\C(=O)O)c2ccc3nsnc3c2)cc1	25.1 nM	
340 nM	0.3 nM	COc1ccc(C(=O)/C(Cc2cc(OC)c(OC)c(OC)c2)=C(\C(=O)O)c2ccc3nsnc3c2)cc1	3.16 nM	794 nM
460 nM	28 nM	COc1cc(C/C(C(=O)c2ccc3c(c2)CCO3)=C(/C(=O)O)c2ccc3nsnc3c2)cc(OC)c1OC		
3200 nM	17 nM	COc1ccc(C(=O)/C(Cc2ccc(SC)cc2)=C(\C(=O)O)c2ccc3nsnc3c2)cc1		
180 nM	1 nM	COc1ccc(C(=O)/C(Cc2cc(OC)c(OC)c(OC)c2)=C(\C(=O)O)c2ccc3nsnc3c2)cc1Cl		
4550 nM	7.4 nM	COc1ccc(C(=O)/C(Cc2ccccc2)=C(\C(=O)O)c2ccc3c(c2)OCO3)cc1		
1000 nM	3.4 nM	COc1ccc(C(=O)/C(Cc2cccc(OC)c2)=C(\C(=O)O)c2ccc3nsnc3c2)cc1		
1600 nM	580 nM	COc1ccc(C(=O)/C(Cc2ccc(OC(C)(C)C)cc2)=C(\C(=O)O)c2ccc3nsnc3c2)cc1		
1500 nM	66 nM	COc1ccc(C(=O)/C(Cc2ccc3c(c2)OCO3)=C(\C(=O)O)c2ccc3nsnc3c2)cc1		
		CCCCN(CCCC)C(=O)CN1C[C@H](c2ccc3c(c2)OCO3)[C@@H](C(=O)O)[C@@H]1c1ccc(OC)cc1	2.51 nM	794 nM
340 nM	1.3 nM	COc1ccc(C(=O)/C(Cc2cc(OC)c(OC)c(OC)c2)=C(\C(=O)O)c2ccc3c(c2)OCO3)cc1 [PD-156707 SODIUM]	25.1 nM	> 3160 nM
